Columns and labels:
[1] = Drug excretion in urine of patient (3 patients) with renal insufficiency at 250 mg, po administered as single dose by gas chromatography; type: ADME, organism-based; settings: human, in vivo
Procedure, shortened: (§1)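 Males grouped by 24 h CLcr normalised to body surface area (>80, 50–80, 30–49, 5–29 ml min−1 1.73 m−2), fasted 10 h pre-dose and 4 h post-dose, given a single oral 250 mg flutamide dose. Plasma sampled 0–96 h; urine collected in blocks to 96 h. Flutamide and hydroxyflutamide measured by GC with electron-capture detection. Renal CL = Ae(0,96 h)/AUC(0,96 h); t1/2 = 0.693/λz.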

[2] = Drug excretion in urine of patient (6 patients) with renal insufficiency at 250 mg, po administered as single dose 4 hrs prior to hemodialysis treatment measured at starting time of dialysis and post dialysis treatment by gas chromatography; type: ADME, organism-based; settings: human, in vivo
Procedure, shortened: (§2)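 Group V haemodialysis males (CLcr <5 ml min−1 1.73 m−2). Single oral 250 mg flutamide (two 125 mg capsules) right after HD; after 14-day washout, same dose 4 h before HD lasting 2–4 h. Venous samples to 48 h, arterial/venous during HD, dialysate in hourly blocks. GC with 63Ni electron-capture detection. CL(HD) = dialysate Ae(HD)/arterial AUC(HD); renal CL = Ae(0,48)/AUC(0,48 h).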

[3] = AUClast in patient (4 patients) with renal insufficiency at 250 mg, po administered as single dose by gas chromatography; type: ADME, organism-based; parameters: dose 250 mg, time 0 - last, route oral; settings: human, in vivo
Homo sapiens [4] = assay: AUClast in patient (4 patients) with renal insufficiency at 250 mg, po assessed as hydroxy flutamide administered as single dose by gas chromatography; type: ADME, organism-based; parameters: dose 250 mg, time 0 - last, route oral; settings: in vivo
Homo sapiens [5] = assay: Final time point in terminal phase in patient (6 patients) with renal insufficiency at 250 mg, po administered as single dose 4 hrs prior to hemodialysis treatment measured at starting time of dialysis and post dialysis treatment by gas chromatography; type: ADME, organism-based; settings: in vivo; procedure, shortened: as §2
[6] = Drug excretion in urine of patient (3 patients) with renal insufficiency assessed as hydroxy flutamide at 250 mg, po administered as single dose by gas chromatography; type: ADME, organism-based; settings: human, in vivo; procedure, shortened: as §1
Homo sapiens [7] = assay: AUC (0 to infinity) in patient (6 patients) with renal insufficiency assessed as hydroxy flutamide at 250 mg, po administered as single dose 4 hrs prior to hemodialysis treatment measured at starting time of dialysis and post dialysis treatment by gas chromatography; type: ADME, organism-based; parameters: dose 250 mg, time infinity, route oral; settings: in vivo
Homo sapiens [8] = assay: AUC (0 to 24 hrs) in patient (3 patients) with renal insufficiency assessed as hydroxy flutamide at 250 mg, po administered as single dose by gas chromatography; type: ADME, organism-based; parameters: dose 250 mg, time < 24 hr, route oral; settings: in vivo
[9] = AUC (0 to 24 hrs) in patient (6 patients) with renal insufficiency at 250 mg, po administered as single dose 4 hrs prior to hemodialysis treatment measured at starting time of dialysis and post dialysis treatment by gas chromatography; type: ADME, organism-based; parameters: time < 24 hr, dose 250 mg, route oral; settings: human, in vivo
Homo sapiens [10] = assay: Final time point in terminal phase in patient (6 patients) with renal insufficiency assessed as hydroxy flutamide at 250 mg, po administered as single dose by gas chromatography; type: ADME, organism-based; settings: in vivo; procedure, shortened: as §1
[11] = Elimination rate constant in patient with renal insufficiency at 250 mg, po administered first dose followed by 14 days wash out period and administered second dose 4 hrs prior to hemodialysis measured during hemodialysis treatment by gas chromatography; type: ADME, organism-based; settings: human, in vivo; procedure, shortened: as §2
Homo sapiens [12] = assay: Terminal half life in patient (3 patients) with renal insufficiency assessed as hydroxy flutamide at 250 mg, po administered as single dose by gas chromatography; type: ADME, organism-based; settings: in vivo; procedure, shortened: as §1
Homo sapiens [13] = assay: Final time point in terminal phase in patient (3 patients) with renal insufficiency assessed as hydroxy flutamide at 250 mg, po administered as single dose by gas chromatography; type: ADME, organism-based; settings: in vivo; procedure, shortened: as §1
[14] = Tmax in patient (7 patients) with renal insufficiency at 250 mg, po administered as single dose by gas chromatography; type: ADME, organism-based; settings: human, in vivo; procedure, shortened: as §1
[15] = AUC (0 to 96 hrs) in patient (6 patients) with renal insufficiency at 250 mg, po administered as single dose 4 hrs prior to hemodialysis treatment measured at starting time of dialysis and post dialysis treatment by gas chromatography; type: ADME, organism-based; parameters: dose 250 mg, time < 96 hr, route oral; settings: human, in vivo
Homo sapiens [16] = assay: Clearance in patient (6 patients) with renal insufficiency assessed as hydroxy flutamide at 250 mg, po administered as single dose 4 hrs prior to hemodialysis treatment measured during dialysis treatment by gas chromatography; type: ADME, organism-based; settings: in vivo; procedure, shortened: as §2
[17] = Cmax in patient (4 patients) with renal insufficiency at 250 mg, po administered as single dose by gas chromatography; type: ADME, organism-based; parameters: dose 250 mg, route oral; settings: human, in vivo
Homo sapiens [18] = assay: Toxicity in patient with renal insufficiency assessed as fatigue at 250 mg, po administered as single dose; type: organism-based; settings: in vivo
Procedure, shortened: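 26 male subjects in groups by 24 h creatinine clearance (normalized to body surface area): >80, 50–80, 30–49, 5–29, <5 ml min−1 1.73 m−2 on haemodialysis. Given as two 125 mg capsules after a 10 h fast, continued 4 h post-dose. Prescription drugs withheld for the same period. Subjects confined 12 h pre-dose to 48 h post-dose, with adverse events compared across renal-function groups.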

[19] = Cmax in patient (3 patients) with renal insufficiency at 250 mg, po administered as single dose by gas chromatography; type: ADME, organism-based; parameters: dose 250 mg, route oral; settings: human, in vivo
Homo sapiens [20] = assay: Final time point in terminal phase in patient (7 patients) with renal insufficiency at 250 mg, po administered as single dose by gas chromatography; type: ADME, organism-based; settings: in vivo; procedure, shortened: as §1
[21] = AUC (0 to 24 hrs) in patient (6 patients) with renal insufficiency at 250 mg, po administered as single dose by gas chromatography; type: ADME, organism-based; parameters: dose 250 mg, time < 24 hr, route oral; settings: human, in vivo
[22] = Cmax in patient (6 patients) with renal insufficiency at 250 mg, po administered as single dose by gas chromatography; type: ADME, organism-based; parameters: dose 250 mg, route oral; settings: human, in vivo
Homo sapiens [23] = assay: AUC (0 to 24 hrs) in patient (6 patients) with renal insufficiency assessed as hydroxy flutamide at 250 mg, po administered as single dose 4 hrs prior to hemodialysis treatment measured at starting time of dialysis and post dialysis treatment by gas chromatography; type: ADME, organism-based; parameters: time < 24 hr, dose 250 mg, route oral; settings: in vivo
[24] = Renal clearance in patient (3 patients) with renal insufficiency at 250 mg, po administered as single dose by gas chromatography; type: ADME, organism-based, Kidney; settings: human, in vivo; procedure, shortened: as §1
[25] = Drug recovery in dialysate of patient (6 patients) with renal insufficiency at 250 mg, po administered as single dose 4 hrs prior to hemodialysis treatment measured during dialysis treatment by gas chromatography; type: ADME, organism-based; settings: human, in vivo; procedure, shortened: as §2
[26] = AUClast in patient (3 patients) with renal insufficiency at 250 mg, po administered as single dose by gas chromatography; type: ADME, organism-based; parameters: dose 250 mg, time 0 - last, route oral; settings: human, in vivo
[27] = Drug excretion in urine of patient (4 patients) with renal insufficiency at 250 mg, po administered as single dose by gas chromatography; type: ADME, organism-based; settings: human, in vivo; procedure, shortened: as §1
[28] = Plasma protein binding in healthy geriatric volunteer by equilibrium dialysis method; type: ADME, cell-free; settings: human, read-out: PPB
[29] = Cmax in patient (7 patients) with renal insufficiency at 250 mg, po administered as single dose by gas chromatography; type: ADME, organism-based; parameters: dose 250 mg, route oral; settings: human, in vivo
[30] = AUClast in patient (6 patients) with renal insufficiency at 250 mg, po administered as single dose by gas chromatography; type: ADME, organism-based; parameters: dose 250 mg, time 0 - last, route oral; settings: human, in vivo
[31] = Tmax in patient (6 patients) with renal insufficiency at 250 mg, po administered as single dose by gas chromatography; type: ADME, organism-based; settings: human, in vivo; procedure, shortened: as §1
[32] = Tmax in patient (3 patients) with renal insufficiency at 250 mg, po administered as single dose by gas chromatography; type: ADME, organism-based; settings: human, in vivo; procedure, shortened: as §1
Homo sapiens [33] = assay: Renal clearance in patient (7 patients) with renal insufficiency assessed as hydroxy flutamide at 250 mg, po administered as single dose by gas chromatography; type: ADME, organism-based, Kidney; settings: in vivo; procedure, shortened: as §1

In the case of CC(C)C(=O)Nc1ccc([N+](=O)[O-])c(C(F)(F)F)c1 [FLUTAMIDE], the Drug excretion [1] is reported as 14 µg, the Drug excretion [2] is reported as 0 µg and the AUC(0-t) [3] is reported as 79 ng·h/mL. It also gave an AUClast (Homo sapiens [4]) of 6435 ng·h/mL, a Time (Homo sapiens [5]) of 7 h and a Drug excretion [6] of 132 µg. The AUC (Homo sapiens [7]) was 5963 ng·h/mL, the AUC (Homo sapiens [8]) was 6166 ng·h/mL and the AUC(0-t) at 24 h [9] was 217 ng·h/mL. The Time (Homo sapiens [10]) was 46 h, the k el [11] was 5.56e-05 s⁻¹ and the “beta t1/2” value (Homo sapiens [12]) was 8 h. For the same compound, the Time (Homo sapiens [13]) was 52 h, the Tmax [14] was 1.7 h and the AUC(0-t) at 96 h [15] was 217 ng·h/mL. It also gave a CL (Homo sapiens [16]) of 21 mL/min, a Cmax [17] of 44 ng/mL and an Activity (Homo sapiens [18]) of 12%. For the same compound, the Cmax [19] was 41 ng/mL, the Time (Homo sapiens [20]) was 3.6 h and the AUC(0-t) at 24 h [21] was 96.4 ng·h/mL. The Cmax [22] was 53.4 ng/mL, the AUC (Homo sapiens [23]) was 5434 ng·h/mL and the CL renal [24] was 2 mL/min. For the same compound, the Drug recovery [25] was 0 mg, the AUC(0-t) [26] was 74 ng·h/mL and the Drug excretion [27] was 30 µg. The fraction unbound [28] was < 0.06, the Cmax [29] was 20.9 ng/mL and the AUC(0-t) [30] was 75.8 ng·h/mL. It also gave a Tmax [31] of 1.4 h, a Tmax [32] of 2 h and a CL (Homo sapiens [33]) of 0.3 mL/min.
